This is an account of results in ChEMBL document CHEMBL2331427, “Synthesis and biological evaluation of thieno [2',3':4,5]pyrimido[1,2-b][1,2,4]triazines and thieno[2,3-d][1,2,4]triazolo[1,5-a]pyrimidines as anti-inflammatory and analgesic agents” (Eur J Med Chem, 2013).

The structures appear in SMILES notation. Where only a bound is given, the exact number is not on record here.

For series [1], the system named is Rattus norvegicus. Kind of series: Analgesic activity in albino rat assessed as increase in tail withdrawal latency at 20 mg/kg, po after 4 hrs relative to control. Type of series: functional. Put shortly:
(§1)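 Male albino rats, 120-150 g, five per group, free access to food and water. Compounds given orally at 20 mg/kg; control group kept, diclofenac Na reference at 20 mg/kg po. Tail withdrawal after immersion in 55 °C water. Reaction time read at 1, 2 and 4 h. Reported as mean ± S.E. and as % increase over basal values. ANOVA with Student-Newman-Keuls, P < 0.05.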

In series [2] the test system is Rattus norvegicus. The experiment in a line: Analgesic activity in albino rat assessed as increase in tail withdrawal latency at 20 mg/kg, po after 1 hr relative to control. Type of series: functional. Put shortly: as §1
For series [3], the system named is Rattus norvegicus. Kind of series: Analgesic activity in albino rat assessed as increase in tail withdrawal latency at 20 mg/kg, po after 2 hrs relative to control. It counts as functional. The procedure, abridged: as §1
Series [4] has as its system Rattus norvegicus. Kind of series: Antiinflammatory activity in albino rat assessed as inhibition of formalin-induced paw edema at 20 mg/kg, po qd administered 7 days measured on day 8 post formalin challenge by plethysmometric analysis relative to control. It counts as functional. The procedure, abridged:
(§2)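 Sub-acute model in rats. Compounds given orally at 20 mg/kg daily for 7 consecutive days. 2% formalin (0.1 ml) injected subplantar into left hind paw under light ether anaesthesia 1 h after the day-1 dose, with a second injection on day 3. Paw volume measured plethysmographically on days 1 and 8. Inhibition calculated versus control.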

Series [5] deals with Rattus norvegicus. The experiment in a line: Antiinflammatory activity in albino rat assessed as inhibition of formalin-induced paw edema at 20 mg/kg, po administered 1 hr prior to formalin challenge measured after 4 hrs by plethysmometric analysis relative to control. It counts as functional. The procedure, abridged:
(§3)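 Male albino rats, 180-200 g, five per group. Test compounds given orally at 20 mg/kg; diclofenac Na reference at 20 mg/kg po. After 1 h, 2% formalin (0.1 ml) injected subplantar into left hind paw under light ether anaesthesia. Paw volume read by water plethysmometer at 0, 1, 2 and 4 h. % inhibition of edema increase (Vt−Vo) calculated versus control; mean ± S.E.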

Series [6] concerns Rattus norvegicus. Kind of series: Antiinflammatory activity in albino rat assessed as inhibition of formalin-induced paw edema at 20 mg/kg, po administered 1 hr prior to formalin challenge measured after 1 hr by plethysmometric analysis relative to control. Type of series: functional. The procedure, abridged: as §3
Series [7] deals with Rattus norvegicus. The experiment in a line: Antiinflammatory activity in albino rat assessed as inhibition of formalin-induced paw edema at 20 mg/kg, po qd administered 7 days measured on day 1 post formalin challenge by plethysmometric analysis relative to control. It counts as functional. Put shortly:
as §2

Series [8] deals with Rattus norvegicus. Kind of series: Antiinflammatory activity in albino rat assessed as inhibition of formalin-induced paw edema at 20 mg/kg, po administered 1 hr prior to formalin challenge measured after 2 hrs by plethysmometric analysis relative to control. Type of series: functional. Put shortly: as §3
The test system of series [9] is Rattus norvegicus. The experiment in a line: Ulcerogenic activity in albino rat assessed as appearance of hyperemia at 300 mg/kg, po bid administered for 3 days measured after 6 hrs post last dose relative to control. It counts as toxicity, organism-based. Details: dose 300 mg/kg, route oral. The conditions noted are these: in vivo. The procedure, abridged:
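Rats received 300 mg/kg per day orally as two equal doses at 0 and 12 h for three successive days, with water ad libitum. Controls received 1% gum acacia orally. Animals were killed with diethyl ether 6 h after the last dose. Stomachs were removed and inspected grossly for hyperemia and ulceration. Diclofenac Na served as reference.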

Series [10] is described as follows: Acute toxicity in po dosed rat assessed as mortality after 24 hrs. It counts as organism-based. The conditions noted are these: in vivo, read-out: ALD50. The procedure, abridged:
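Male rats, 180-200 g, groups of five, fasted 24 h before dosing. Compounds given orally at graded doses of 0.1-0.3 g/kg body weight. Mortality at each dose level recorded after 24 h to estimate approximate acute lethal dose (ALD50).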

Series [11] has as its system Rattus norvegicus. Kind of series: Antiinflammatory activity in po dosed albino rat assessed as inhibition of formalin-induced paw edema administered 1 hr prior to formalin challenge measured after 2 hrs by plethysmometric analysis. Type of series: functional. Put shortly: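 Male albino rats, 180-200 g, groups of five, dosed orally at 5, 10, 20, 40 and 50 mg/kg. After 1 h, 2% formalin (0.1 ml) injected subplantar into left hind paw. Paw edema inhibition measured plethysmometrically 2 h after formalin injection. ED50 derived from these doses.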

On to `Cc1sc2nc3ncc(-c4ccc(Br)cc4)nn3c(=O)c2c1C`, for which the Activity in the series on Rattus norvegicus [1] is given as 28%; with Rattus norvegicus [2], 13%; in the series on Rattus norvegicus [3] it was 24%. The inhibition in vivo (in general, how much of the control response was suppressed) at 20 mg/kg came to 25% in the series with Rattus norvegicus [4]; 27% in the series with Rattus norvegicus [5]; 13% with Rattus norvegicus [6]; 33% in the series with Rattus norvegicus [7]; 5% with Rattus norvegicus [8].
`Cc1sc2nc3[nH]c(Nc4ccc(Cl)cc4)nn3c(=O)c2c1C`: the results for the Activity in the series with Rattus norvegicus [1], in the series with Rattus norvegicus [2] and with Rattus norvegicus [3] were 54%, 26% and 40%, respectively. The inhibition in vivo at 20 mg/kg with Rattus norvegicus [4] is 24%; in the series with Rattus norvegicus [5], 11%; in the series on Rattus norvegicus [6] it was 9%; with Rattus norvegicus [7] it was 36%; in the series with Rattus norvegicus [8] it was 6%.
With `Cc1ccc(-c2cnc3nc4sc(C)c(C)c4c(=O)n3n2)cc1`, the values for the Activity with Rattus norvegicus [1], in the series on Rattus norvegicus [2] and in the series with Rattus norvegicus [3] were 29%, 13% and 25%, respectively. The inhibition in vivo at 20 mg/kg in the series with Rattus norvegicus [4] was 22%; in the series on Rattus norvegicus [5], 27%; in the series on Rattus norvegicus [6] it was 21%; in the series with Rattus norvegicus [7], 25%; in the series on Rattus norvegicus [8], 28%.
`Cc1nn2c(=O)c3c(C)c(C)sc3nc2[nH]1`: the Activity with Rattus norvegicus [1] is on record as 54%; in the series on Rattus norvegicus [9], “Non-toxic”; in the series on Rattus norvegicus [2], 30%; with Rattus norvegicus [3], 40%. Further, the inhibition in vivo at 20 mg/kg in the series on Rattus norvegicus [4] is 31%; in the series with Rattus norvegicus [5], 52%; with Rattus norvegicus [6] it was 38%; with Rattus norvegicus [7], 44%; with Rattus norvegicus [8], 43%. In series [10], the LD50 at 24 h was greater than 300 mg/kg. Also, the ED50 (as a rule, the midpoint of the dose-response relation) in the series with Rattus norvegicus [11] was found to be 23.4 mg/kg.
As to `Cc1sc2nc3[nH]c(=S)[nH]n3c(=O)c2c1C`, the Activity is 39% in the series with Rattus norvegicus [1], 20% with Rattus norvegicus [9], 27% in the series on Rattus norvegicus [2] and 35% with Rattus norvegicus [3]. In addition, the inhibition in vivo at 20 mg/kg worked out at 40% in the series with Rattus norvegicus [4]; 27% in the series on Rattus norvegicus [5]; 42% with Rattus norvegicus [6]; 47% with Rattus norvegicus [7]; 43% in the series on Rattus norvegicus [8]. In addition, the LD50 at 24 h in series [10] was greater than 300 mg/kg. Besides, the median effective dose (ED50) in the series with Rattus norvegicus [11] is 27.5 mg/kg.
Consider `Cc1sc2nc3[nH]c(CC#N)nn3c(=O)c2c1C`, for which the Activity in the series on Rattus norvegicus [1] is 64%; in the series with Rattus norvegicus [9] it was 20%; with Rattus norvegicus [2], 41%; in the series on Rattus norvegicus [3], 53%. Further, the inhibition in vivo at 20 mg/kg in the series with Rattus norvegicus [4] was found to be 38%; in the series on Rattus norvegicus [5] it was 36%; in the series on Rattus norvegicus [6], 42%; in the series with Rattus norvegicus [7] it was 47%; with Rattus norvegicus [8], 25%. In series [10], the LD50 at 24 h is greater than 300 mg/kg. The ED50 in the series on Rattus norvegicus [11] was determined as 29 mg/kg.
Turning to `Cc1sc2nc3[nH]c(Nc4ccccc4)nn3c(=O)c2c1C`, the Activity was 26% in the series on Rattus norvegicus [1], 5% in the series on Rattus norvegicus [2] and 17% with Rattus norvegicus [3]. Besides, the inhibition in vivo at 20 mg/kg in the series with Rattus norvegicus [4] was found to be 20%; with Rattus norvegicus [5] it was 25%; in the series with Rattus norvegicus [6], 9%; with Rattus norvegicus [7], 36%; with Rattus norvegicus [8], 12%.
As for `Cc1ccc(Nc2nn3c(=O)c4c(C)c(C)sc4nc3[nH]2)cc1`, the figures for the Activity with Rattus norvegicus [1], in the series with Rattus norvegicus [2] and in the series on Rattus norvegicus [3] were 44%, 23% and 31%, respectively. The inhibition in vivo at 20 mg/kg in the series with Rattus norvegicus [4] is 24%; in the series with Rattus norvegicus [5] it was 18%; with Rattus norvegicus [6], 21%; in the series with Rattus norvegicus [7] it was 33%; in the series with Rattus norvegicus [8], 5%.
With `CCOC(=O)Cc1nn2c(=O)c3c(C)c(C)sc3nc2[nH]1`, the Activity is reported as 62% in the series on Rattus norvegicus [1], 20% with Rattus norvegicus [9], 19% with Rattus norvegicus [2] and 47% in the series on Rattus norvegicus [3]. The inhibition in vivo at 20 mg/kg in the series on Rattus norvegicus [4] is 40%; in the series on Rattus norvegicus [5], 56%; with Rattus norvegicus [6], 47%; with Rattus norvegicus [7] it was 47%; with Rattus norvegicus [8] it was 53%. The LD50 at 24 h in [10] is greater than 300 mg/kg. The ED50 in the series with Rattus norvegicus [11] was determined as 28.1 mg/kg.
On to `Cc1sc2nc3[nH]c(CC(=O)Nc4ccccc4)nn3c(=O)c2c1C`, for which the Activity is 51% in the series with Rattus norvegicus [1], 20% with Rattus norvegicus [9], 21% in the series with Rattus norvegicus [2] and 36% in the series with Rattus norvegicus [3]. The inhibition in vivo at 20 mg/kg with Rattus norvegicus [4] came out at 37%; with Rattus norvegicus [5], 40%; in the series with Rattus norvegicus [6], 42%; with Rattus norvegicus [7] it was 50%; in the series on Rattus norvegicus [8], 37%. For the same molecule, in [10], the LD50 at 24 h is greater than 300 mg/kg. The 50% effective dose (ED50) in the series on Rattus norvegicus [11] came out at 26.1 mg/kg.
For `Cc1sc2nc3[nH]c(CC(=O)Nc4ccc(Cl)cc4)nn3c(=O)c2c1C`, the Activity is on record as 40% with Rattus norvegicus [1], 28% in the series on Rattus norvegicus [2] and 32% with Rattus norvegicus [3]. Moreover, the inhibition in vivo at 20 mg/kg in the series on Rattus norvegicus [4] was found to be 38%; in the series with Rattus norvegicus [5], 29%; in the series on Rattus norvegicus [6] it was 33%; with Rattus norvegicus [7], 36%; in the series on Rattus norvegicus [8], 28%.
Take `COc1ccc(NC(=O)Cc2nn3c(=O)c4c(C)c(C)sc4nc3[nH]2)cc1`: the Activity in the series with Rattus norvegicus [1] is reported as 42%; with Rattus norvegicus [9], “Non-toxic”; with Rattus norvegicus [2] it was 14%; in the series with Rattus norvegicus [3], 35%. The inhibition in vivo at 20 mg/kg with Rattus norvegicus [4] was 38%; in the series with Rattus norvegicus [5] it was 43%; with Rattus norvegicus [6] it was 47%; in the series with Rattus norvegicus [7] it was 41%; with Rattus norvegicus [8], 40%. Besides, the LD50 at 24 h in [10] is greater than 300 mg/kg. Besides, the ED50 in the series on Rattus norvegicus [11] amounted to 18.4 mg/kg.
Consider `Cc1sc2nc3ncc(-c4ccccc4)nn3c(=O)c2c1C`, for which the Activity came out at 50% in the series on Rattus norvegicus [1], 17% in the series on Rattus norvegicus [2] and 34% in the series with Rattus norvegicus [3]. The inhibition in vivo at 20 mg/kg with Rattus norvegicus [4] came out at 38%; with Rattus norvegicus [5], 34%; in the series on Rattus norvegicus [6], 14%; in the series on Rattus norvegicus [7], 38%; with Rattus norvegicus [8], 28%.
`Cc1sc2nc3ncc(-c4ccc(Cl)cc4)nn3c(=O)c2c1C`: the results for the Activity in the series with Rattus norvegicus [1], in the series with Rattus norvegicus [2] and in the series with Rattus norvegicus [3] were 23%, 6% and 11%, respectively. For the same molecule, the inhibition in vivo at 20 mg/kg in the series with Rattus norvegicus [4] was determined as 18%; in the series with Rattus norvegicus [5], 20%; in the series with Rattus norvegicus [6], 14%; in the series with Rattus norvegicus [7], 36%; in the series on Rattus norvegicus [8], 12%.
`O=C([O-])Cc1ccccc1Nc1c(Cl)cccc1Cl.[Na+]` [DICLOFENAC SODIUM]: the Activity in the series with Rattus norvegicus [1] amounted to 56%; in the series with Rattus norvegicus [9], 20%; in the series with Rattus norvegicus [2] it was 30%. Further, the inhibition in vivo at 20 mg/kg is 40% in the series on Rattus norvegicus [4], 52% in the series on Rattus norvegicus [5], 38% in the series with Rattus norvegicus [6] and 44% in the series on Rattus norvegicus [7]. Moreover, in the series with Rattus norvegicus [11], the ED50 was 25.1 mg/kg.
